These molecules were tested on Candida albicans (assay: Growth inhibition of Candida albicans ATCC 90028 at 2 ug/ml incubated for 4 hrs at 35 degC by broth microdilution method relative to control). Settings: ATCC 90028, 4 h, read-out: GI.
Format: functional
`COC(C(=O)OC(C)Cn1cnc2c1c(=O)n(C)c(=O)n2C)c1cccc2ccccc12` (centres undefined) was tested, and the inhibition of growth at 2 µg/mL was 99.3%.

Each molecule was assayed on Candida albicans (assay: Growth inhibition of Candida albicans ATCC 90028 at 0.0625 ug/ml incubated for 4 hrs at 35 degC by broth microdilution method relative to control). Settings: ATCC 90028, 4 h, read-out: GI.
Format: functional
In the case of `COC(C(=O)OC(C)Cn1cnc2c1c(=O)n(C)c(=O)n2C)c1cccc2ccccc12` (centres undefined), the inhibition of growth at 0.0625 µg/mL is reported as 100%.

What follows are molecules tested on Candida albicans (assay: Growth inhibition of Candida albicans ATCC 90028 at 1 ug/ml incubated for 18 hrs at 35 degC by broth microdilution method relative to control). Settings: ATCC 90028, 18 h, read-out: GI.
Format: functional
`COC(C(=O)OC(C)Cn1cnc2c1c(=O)n(C)c(=O)n2C)c1cccc2ccccc12` (centres undefined) showed an inhibition of growth at 1 µg/mL of 100%.

The molecules below were run on Candida albicans (assay: Fungicidal activity against Candida albicans ATCC 90028 assessed as log reduction in cell viability at 16 ug/ml after 48 hrs at 35 degC). Settings: not given.
Format: functional
Outline: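 MFC assay on C. albicans ATCC 90028 following M27-A3, at the molar equivalent of 16 µg/mL. CFU of treated cells were compared with CFU of the untreated inoculum. Activity is given as lg R = lg CFU/mL control − lg CFU/mL treated, and lg R ≥3 was defined as fungicidal. Values are means of two independent experiments.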
In the case of `COC(C(=O)OC(C)Cn1cnc2c1c(=O)n(C)c(=O)n2C)c1cccc2ccccc12` (centres undefined), the “log(activity)” value is reported as 0.5.

Each molecule was assayed on MCF7 (assay: Antiproliferative activity against human MCF7 cells assessed as cell viability at 200 uM after 72 hrs by MTT assay). Settings: MCF7, 72 h, read-out: Activity.
Format: functional
Outline: (§1)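 MTT viability assay in CCRF-CEM and MCF-7 cells after 72 h exposure at 25, 50, 100 and 200 µM. Results are relative to control cells without inhibitor in 0.5% DMSO. Done in triplicate; values are means ± SD of three independent experiments.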
With `COC(C(=O)OC(C)Cn1cnc2c1c(=O)n(C)c(=O)n2C)c1cccc2ccccc12` (centres undefined) the viability at 200 µM was 76.9%.

Each molecule was assayed on Candida albicans (assay: Growth inhibition of Candida albicans ATCC 90028 at 2 ug/ml incubated for 18 hrs at 35 degC by broth microdilution method relative to control). Settings: ATCC 90028, 18 h, read-out: GI.
Format: functional
Work on `COC(C(=O)OC(C)Cn1cnc2c1c(=O)n(C)c(=O)n2C)c1cccc2ccccc12` (centres undefined) yielded an inhibition of growth at 2 µg/mL of 99.9%.

What follows are molecules tested on Candida albicans (assay: Growth inhibition of Candida albicans ATCC 90028 at 8 ug/ml incubated for 4 hrs at 35 degC by broth microdilution method relative to control). Settings: ATCC 90028, 4 h, read-out: GI.
Format: functional
With `COC(C(=O)OC(C)Cn1cnc2c1c(=O)n(C)c(=O)n2C)c1cccc2ccccc12` (centres undefined) the inhibition of growth at 8 µg/mL was 99%.

The molecules below were run on Candida albicans (assay: Growth inhibition of Candida albicans ATCC 90028 at 4 ug/ml incubated for 18 hrs at 35 degC by broth microdilution method relative to control). Settings: ATCC 90028, 18 h, read-out: GI.
Format: functional
Work on `COC(C(=O)OC(C)Cn1cnc2c1c(=O)n(C)c(=O)n2C)c1cccc2ccccc12` (centres undefined) yielded an inhibition of growth at 4 µg/mL of 99.5%.

What follows are molecules tested on Candida albicans (assay: Growth inhibition of Candida albicans ATCC 90028 at 0.5 ug/ml incubated for 4 hrs at 35 degC by broth microdilution method relative to control). Settings: ATCC 90028, 4 h, read-out: GI.
Format: functional
`COC(C(=O)OC(C)Cn1cnc2c1c(=O)n(C)c(=O)n2C)c1cccc2ccccc12` (centres undefined) showed an inhibition of growth at 0.5 µg/mL of 99.1%.

What follows are molecules tested on MCF7 (assay: Antiproliferative activity against human MCF7 cells assessed as cell viability at 100 uM after 72 hrs by MTT assay). Settings: MCF7, 72 h, read-out: Activity.
Format: functional
Outline: as §1
`COC(C(=O)OC(C)Cn1cnc2c1c(=O)n(C)c(=O)n2C)c1cccc2ccccc12` (centres undefined) gave a viability at 100 µM of 83.3%.

These molecules were tested on CCRF-CEM (assay: Antiproliferative activity against human CCRF-CEM cells assessed as cell viability at 100 uM after 72 hrs by MTT assay). Settings: read-out: Activity.
Format: functional
Outline: as §1
Work on `COC(C(=O)OC(C)Cn1cnc2c1c(=O)n(C)c(=O)n2C)c1cccc2ccccc12` (centres undefined) yielded a viability at 100 µM of 51.4%.

Each molecule was assayed on CCRF-CEM (assay: Antiproliferative activity against human CCRF-CEM cells assessed as cell viability at 200 uM after 72 hrs by MTT assay). Settings: read-out: Activity.
Format: functional
Outline: as §1
With `COC(C(=O)OC(C)Cn1cnc2c1c(=O)n(C)c(=O)n2C)c1cccc2ccccc12` (centres undefined) the viability at 200 µM was 34.6%.

The molecules below were run on Candida albicans (assay: Growth inhibition of Candida albicans ATCC 90028 at 0.0625 ug/ml incubated for 18 hrs at 35 degC by broth microdilution method relative to control). Settings: ATCC 90028, 18 h, read-out: GI.
Format: functional
`COC(C(=O)OC(C)Cn1cnc2c1c(=O)n(C)c(=O)n2C)c1cccc2ccccc12` (centres undefined) gave an inhibition of growth at 0.0625 µg/mL of 100%.

What follows are molecules tested on Candida albicans (assay: Growth inhibition of Candida albicans ATCC 90028 at 0.125 ug/ml incubated for 4 hrs at 35 degC by broth microdilution method relative to control). Settings: ATCC 90028, 4 h, read-out: GI.
Format: functional
For `COC(C(=O)OC(C)Cn1cnc2c1c(=O)n(C)c(=O)n2C)c1cccc2ccccc12` (centres undefined), the inhibition of growth at 0.125 µg/mL was 100%.

These molecules were tested on CCRF-CEM (assay: Antiproliferative activity against human CCRF-CEM cells assessed as cell viability at 25 uM after 72 hrs by MTT assay). Settings: read-out: Activity.
Format: functional
Outline: as §1
`COC(C(=O)OC(C)Cn1cnc2c1c(=O)n(C)c(=O)n2C)c1cccc2ccccc12` (centres undefined) showed a viability at 25 µM of 96.6%.

These molecules were tested on Candida albicans (assay: Growth inhibition of Candida albicans ATCC 90028 at 8 ug/ml incubated for 48 hrs at 35 degC by broth microdilution method relative to control). Settings: ATCC 90028, 48 h, read-out: GI.
Format: functional
`COC(C(=O)OC(C)Cn1cnc2c1c(=O)n(C)c(=O)n2C)c1cccc2ccccc12` (centres undefined) gave an inhibition of growth at 8 µg/mL of 99.6%.

These molecules were tested on Candida albicans (assay: Growth inhibition of Candida albicans ATCC 90028 at 16 ug/ml incubated for 48 hrs at 35 degC by broth microdilution method relative to control). Settings: ATCC 90028, 48 h, read-out: GI.
Format: functional
With `COC(C(=O)OC(C)Cn1cnc2c1c(=O)n(C)c(=O)n2C)c1cccc2ccccc12` (centres undefined) the inhibition of growth at 16 µg/mL was 99.4%.

The molecules below were run on MCF7 (assay: Antiproliferative activity against human MCF7 cells assessed as cell viability at 25 uM after 72 hrs by MTT assay). Settings: MCF7, 72 h, read-out: Activity.
Format: functional
Outline: as §1
For `COC(C(=O)OC(C)Cn1cnc2c1c(=O)n(C)c(=O)n2C)c1cccc2ccccc12` (centres undefined), the viability at 25 µM was 92.6%.

The molecules below were run on Candida albicans (assay: Growth inhibition of Candida albicans ATCC 90028 at 8 ug/ml incubated for 18 hrs at 35 degC by broth microdilution method relative to control). Settings: ATCC 90028, 18 h, read-out: GI.
Format: functional
Molecule `COC(C(=O)OC(C)Cn1cnc2c1c(=O)n(C)c(=O)n2C)c1cccc2ccccc12` (centres undefined) has an inhibition of growth at 8 µg/mL of 100%.

Each molecule was assayed on Candida albicans (assay: Growth inhibition of Candida albicans ATCC 90028 at 0.125 ug/ml incubated for 18 hrs at 35 degC by broth microdilution method relative to control). Settings: ATCC 90028, 18 h, read-out: GI.
Format: functional
For `COC(C(=O)OC(C)Cn1cnc2c1c(=O)n(C)c(=O)n2C)c1cccc2ccccc12` (centres undefined), the inhibition of growth at 0.125 µg/mL was 100%.

Each molecule was assayed on Candida albicans (assay: Growth inhibition of Candida albicans ATCC 90028 at 0.5 ug/ml incubated for 18 hrs at 35 degC by broth microdilution method relative to control). Settings: ATCC 90028, 18 h, read-out: GI.
Format: functional
For `COC(C(=O)OC(C)Cn1cnc2c1c(=O)n(C)c(=O)n2C)c1cccc2ccccc12` (centres undefined), the inhibition of growth at 0.5 µg/mL was 100%.

Each molecule was assayed on Candida albicans (assay: Growth inhibition of Candida albicans ATCC 90028 at 0.25 ug/ml incubated for 4 hrs at 35 degC by broth microdilution method relative to control). Settings: ATCC 90028, 4 h, read-out: GI.
Format: functional
`COC(C(=O)OC(C)Cn1cnc2c1c(=O)n(C)c(=O)n2C)c1cccc2ccccc12` (centres undefined) was tested, and the inhibition of growth at 0.25 µg/mL was 98.9%.

The molecules below were run on Candida albicans (assay: Growth inhibition of Candida albicans ATCC 90028 at 1 ug/ml incubated for 4 hrs at 35 degC by broth microdilution method relative to control). Settings: ATCC 90028, 4 h, read-out: GI.
Format: functional
For `COC(C(=O)OC(C)Cn1cnc2c1c(=O)n(C)c(=O)n2C)c1cccc2ccccc12` (centres undefined), the inhibition of growth at 1 µg/mL was 99.3%.

These molecules were tested on CCRF-CEM (assay: Antiproliferative activity against human CCRF-CEM cells assessed as cell viability at 50 uM after 72 hrs by MTT assay). Settings: read-out: Activity.
Format: functional
Outline: as §1
`COC(C(=O)OC(C)Cn1cnc2c1c(=O)n(C)c(=O)n2C)c1cccc2ccccc12` (centres undefined) was tested, and the viability at 50 µM was 87.9%.

What follows are molecules tested on MCF7 (assay: Antiproliferative activity against human MCF7 cells assessed as cell viability at 50 uM after 72 hrs by MTT assay). Settings: MCF7, 72 h, read-out: Activity.
Format: functional
Outline: as §1
In the case of `COC(C(=O)OC(C)Cn1cnc2c1c(=O)n(C)c(=O)n2C)c1cccc2ccccc12` (centres undefined), the viability at 50 µM is reported as 87.7%.

These molecules were tested on Candida albicans (assay: Growth inhibition of Candida albicans ATCC 90028 at 0.25 ug/ml incubated for 18 hrs at 35 degC by broth microdilution method relative to control). Settings: ATCC 90028, 18 h, read-out: GI.
Format: functional
`COC(C(=O)OC(C)Cn1cnc2c1c(=O)n(C)c(=O)n2C)c1cccc2ccccc12` (centres undefined) showed an inhibition of growth at 0.25 µg/mL of 99.9%.

The molecules below were run on Candida albicans (assay: Growth inhibition of Candida albicans ATCC 90028 at 16 ug/ml incubated for 18 hrs at 35 degC by broth microdilution method relative to control). Settings: ATCC 90028, 18 h, read-out: GI.
Format: functional
In the case of `COC(C(=O)OC(C)Cn1cnc2c1c(=O)n(C)c(=O)n2C)c1cccc2ccccc12` (centres undefined), the inhibition of growth at 16 µg/mL is reported as 99.8%.

What follows are molecules tested on Candida albicans (assay: Growth inhibition of Candida albicans ATCC 90028 at 0.0313 ug/ml incubated for 4 hrs at 35 degC by broth microdilution method relative to control). Settings: ATCC 90028, 4 h, read-out: GI.
Format: functional
For `COC(C(=O)OC(C)Cn1cnc2c1c(=O)n(C)c(=O)n2C)c1cccc2ccccc12` (centres undefined), the inhibition of growth at 0.0313 µg/mL was 99.5%.

These molecules were tested on Candida albicans (assay: Growth inhibition of Candida albicans ATCC 90028 at 0.0313 ug/ml incubated for 18 hrs at 35 degC by broth microdilution method relative to control). Settings: ATCC 90028, 18 h, read-out: GI.
Format: functional
For `COC(C(=O)OC(C)Cn1cnc2c1c(=O)n(C)c(=O)n2C)c1cccc2ccccc12` (centres undefined), the inhibition of growth at 0.0313 µg/mL was 100%.
